Reference: ChEMBL document CHEMBL1135743 (J Med Chem, 2002)

Columns and labels:
Adenosine receptor A2a [1] = molecular target: T1, Adenosine receptor A2a (Homo sapiens, UniProt P29274); experiment: Ability to displace [3H]- ZM-241385 from CHO cell membrane expressing the human Adenosine A2A receptor at a concentration of 10 uM; type: cell membranes
[2] = molecular target: T2, Adenosine receptor A1 (Homo sapiens) (UniProt P30542); experiment: Displacement of [3H]- DPCPX from CHO cell membrane expressing human Adenosine A1 receptor; type: cell membranes
T2 sequence (whole entry): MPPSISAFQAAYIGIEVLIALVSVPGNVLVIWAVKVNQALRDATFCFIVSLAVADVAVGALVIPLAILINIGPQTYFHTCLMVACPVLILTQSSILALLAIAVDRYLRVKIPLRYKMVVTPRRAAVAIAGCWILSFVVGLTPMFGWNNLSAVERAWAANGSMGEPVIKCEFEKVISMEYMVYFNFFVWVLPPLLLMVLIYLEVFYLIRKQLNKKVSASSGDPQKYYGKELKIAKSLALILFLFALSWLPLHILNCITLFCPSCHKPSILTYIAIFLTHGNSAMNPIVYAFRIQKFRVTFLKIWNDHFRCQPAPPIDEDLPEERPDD
Method in brief: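 Membranes from CHO cells stably expressing human A1, resuspended in 50 mM Tris/HCl pH 7.4 with adenosine deaminase 2 IU/mL. Incubated with 1.6 nM (final) [3H]DPCPX in 50 mM Tris/HCl pH 7.4 for 1 h at 25 °C. Nonspecific binding was set with 10 µM CPA. Filtration over GF/B, three ice-cold washes, then liquid scintillation counting. Ligand stocks were in DMSO.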

Adenosine receptor A3 = molecular target: T3, Adenosine receptor A3 (Homo sapiens, UniProt P0DMS8); experiment: Ability to displace [125I]- AB-MECA from HEK 293 cell membrane expressing the human Adenosine A3 receptor; type: cell membranes, HEK293
T3 sequence (P0DMS8 whole entry): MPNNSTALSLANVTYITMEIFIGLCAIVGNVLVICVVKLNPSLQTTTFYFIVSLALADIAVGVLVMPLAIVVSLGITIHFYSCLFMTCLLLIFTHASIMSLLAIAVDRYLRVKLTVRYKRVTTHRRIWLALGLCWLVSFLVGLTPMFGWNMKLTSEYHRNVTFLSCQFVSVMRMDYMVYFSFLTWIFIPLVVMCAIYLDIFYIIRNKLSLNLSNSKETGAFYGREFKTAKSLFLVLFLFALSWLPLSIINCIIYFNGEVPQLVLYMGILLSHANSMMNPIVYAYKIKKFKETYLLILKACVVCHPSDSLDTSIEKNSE

Adenosine receptor A1 = molecular target: T4, Adenosine receptor A1 (Homo sapiens, UniProt P30542); experiment: Displacement of [3H]DPCPX from CHO cell membrane expressing human Adenosine A1 receptor; type: cell membranes
T4 sequence (P30542 whole entry): T2 sequence (whole entry)

Adenosine receptor A2a [3] = molecular target: T1, Adenosine receptor A2a; experiment: Displacement of [3H]ZM-241,385 from CHO cell membrane expressing human Adenosine A2A receptor; type: cell membranes
Method in brief: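 Membranes from CHO cells expressing human A2A, with adenosine deaminase 2 IU/mL added. Incubation used 2.0 nM (final) [3H]ZM241385 in 50 mM Tris/HCl pH 7.4 for 2 h at 25 °C. Nonspecific binding was set with 100 µM CPA. GF/B filtration, four ice-cold washes, scintillation counting. Ligands were dissolved in DMSO stocks.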

[4] = molecular target: T2, Adenosine receptor A1 (Homo sapiens); experiment: Ability to displace [3H]- DPCPX from CHO cell membrane expressing the human Adenosine A1 receptor at a concentration of 10 uM; type: cell membranes
Adenosine receptor A2a [5] = molecular target: T1, Adenosine receptor A2a; experiment: Displace [3H]ZM-241385 from CHO cell membrane expressing human Adenosine A2A receptor at 10 uM; type: cell membranes
[6] = molecular target: T2, Adenosine receptor A1 (Homo sapiens); experiment: Displacement of [3H]DPCPX from CHO cell membrane expressing human Adenosine A1 receptor at 10 uM; type: cell membranes
[7] = molecular target: T5, Adenosine receptor A3 (Homo sapiens) (UniProt P0DMS8); experiment: Displacement of [125I]AB-MECA from HEK293 cell membrane expressing human Adenosine A3 receptor at 10 uM; type: cell membranes
T5 sequence (whole entry): T3 sequence (P0DMS8 whole entry)

T1 sequence (P29274 whole entry): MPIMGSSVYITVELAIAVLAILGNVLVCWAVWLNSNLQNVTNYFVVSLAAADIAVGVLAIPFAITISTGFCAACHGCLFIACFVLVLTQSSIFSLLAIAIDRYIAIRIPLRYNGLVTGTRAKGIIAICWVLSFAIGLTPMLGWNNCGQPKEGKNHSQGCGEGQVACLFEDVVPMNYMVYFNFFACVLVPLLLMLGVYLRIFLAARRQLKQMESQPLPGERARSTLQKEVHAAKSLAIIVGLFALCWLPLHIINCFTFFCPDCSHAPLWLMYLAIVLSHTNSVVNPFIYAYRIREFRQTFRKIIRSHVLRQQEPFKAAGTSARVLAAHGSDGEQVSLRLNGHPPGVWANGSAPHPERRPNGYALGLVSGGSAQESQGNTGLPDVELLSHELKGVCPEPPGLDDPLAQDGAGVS

| Displacement (Adenosine receptor A2a [1]) | Ki (Adenosine receptor A3) | Ki (Adenosine receptor A1) | Ki (Adenosine receptor A2a [3]) | Displacement [4] | Structure (SMILES) | further results |
| --- | --- | --- | --- | --- | --- | --- |
| – | 14 nM | 124 nM | 96 nM | – | C#CCn1c(=O)c2c(nc3ccccn32)n(Cc2ccccc2)c1=O | – |
| 23% | 555 nM | – | – | 53% | CC(C)(C)c1ccn2c(c1)nc1c2c(=O)[nH]c(=O)n1Cc1ccccc1 | – |
| – | 5 nM | 42 nM | 161 nM | – | C=CCn1c(=O)c2c(nc3ccccn32)n(Cc2ccccc2)c1=O | – |
| – | 77 nM | – | 25800 nM | 20% | O=c1c2c(nc3ccccn32)n(Cc2ccccc2)c(=O)n1Cc1ccccc1 | – |
| 8% | – | – | – | 25% | CCCn1c(=O)c2c(nc3cc(-c4ccccc4)ccn32)n(Cc2ccccc2)c1=O | – |
| 44% | 10 nM | 179 nM | – | – | CCCn1c(=O)c2c(nc3cc(OC)ccn32)n(Cc2ccccc2)c1=O | – |

More lines, now with the values behind:

| Structure (SMILES) | Displacement (Adenosine receptor A2a [1]) | Ki (Adenosine receptor A3) | Ki (Adenosine receptor A1) | Ki (Adenosine receptor A2a [3]) | Displacement [4] | further results |
| --- | --- | --- | --- | --- | --- | --- |
| O=c1c2c(nc3ccccn32)n(Cc2ccccc2)c(=O)n1CC1CCCCC1 | 22% | 114 nM | – | – | – | Displacement [2]: 21% |
| CCCn1c(=O)c2c(nc3cc(C(C)(C)C)ccn32)n(Cc2ccccc2)c1=O | – | 950 nM | 1460 nM | 385 nM | – | – |
| CC(C)Cn1c(=O)c2c(nc3ccccn32)n(Cc2ccccc2)c1=O | 40% | 6.3 nM | 28 nM | – | – | – |
| CCCn1c(=O)c2c(nc3ccccn32)n(Cc2ccc(OC)cc2)c1=O | 40% | 8.3 nM | 83 nM | – | – | – |
| CCCn1c(=O)c2c(nc3ccccn32)n(Cc2cccc(C)c2)c1=O | 35% | 68 nM | – | – | 44% | – |
| COC(=O)/C=C/Cn1c(=O)c2c(nc3ccccn32)n(Cc2ccccc2)c1=O | – | 1130 nM | – | – | – | Displacement (Adenosine receptor A2a [5]): 12%; Displacement [6]: 1% |
| CCCn1c(=O)c2c(nc3ccccn32)n(Cc2ccccc2)c1=O | – | – | – | 119 nM | – | – |
| CCCn1c(=O)c2c(nc3ccccn32)n(C)c1=O | – | 3020 nM | 2100 nM | – | – | Displacement (Adenosine receptor A2a [5]): 49% |
| COc1ccn2c(c1)nc1c2c(=O)[nH]c(=O)n1Cc1ccccc1 | 10% | 210 nM | – | – | 49% | – |
| NCCCn1c(=O)c2c(nc3ccccn32)n(Cc2ccccc2)c1=O | 11% | – | – | – | 7% | Displacement [7]: 6% |
| O=c1c2c(nc3ccccn32)n(Cc2ccccc2)c(=O)n1CC1CC1 | – | 4.2 nM | – | 242 nM | 40.9% | – |
| COc1ccc(Cn2c(=O)c3c(nc4ccccn43)n(Cc3ccccc3)c2=O)cc1 | 16% | 213 nM | – | – | 25% | – |
| O=c1[nH]c(=O)n(Cc2ccccc2)c2nc3cc(-c4ccccc4)ccn3c12 | 0% | 200 nM | – | – | 11% | – |
| O=c1[nH]c(=O)n(Cc2ccccc2)c2nc3ccccn3c12 | 32% | 370 nM | – | – | 47% | – |
| CCn1c(=O)c2c(nc3ccccn32)n(Cc2ccccc2)c1=O | – | 36 nM | 325 nM | 584 nM | – | – |
